Laboratory results reported in ChEMBL document CHEMBL1138596, “Synthesis and biological evaluation of novel 4-(hetero) aryl-2-piperazino quinazolines as anti-leishmanial and anti-proliferative agents” (Bioorg Med Chem Lett, 2009).
In brackets after ≈: the same amount, converted by molar mass.

Columns and labels:
Leishmania donovani [1] = assay: Antileishmanial activity against Leishmania donovani MHOM/IN/Dd8 promastigotes assessed as luciferase activity after 72 hrs; format: functional, organism-based; details: MHOM/IN/Dd8, 72 h
Summary of the method: (§1)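 L. donovani parasites transfected with firefly luciferase gene, maintained in medium 199 with 10% fetal calf serum, penicillin (50 U/ml) and streptomycin under G418 pressure; compounds tested at various concentrations against transgenic promastigotes and intracellular amastigotes; IC50 calculated by Probit analysis.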

C-33-A = assay: Antiproliferative activity against human C33A cells by MTT assay; format: functional, cell-based
Summary of the method: (§2)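 Twofold serial dilutions of compound up to a highest concentration of 50 µg/mL; viability read by MTT assay; panel of DU145 prostate, MCF-7 breast, KB oral epidermal, C33A cervical carcinoma lines and non-cancerous VERO cells.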

DU-145 = assay: Antiproliferative activity against human DU145 cells by MTT assay; format: functional, cell-based; summary of the method: as §2
Vero = assay: Antiproliferative activity against african green monkey Vero cells by MTT assay; format: cell-based; details: Chlorocebus sabaeus; summary of the method: as §2
KB = assay: Antiproliferative activity against human KB cells by MTT assay; format: functional, cell-based; summary of the method: as §2
Leishmania donovani [2] = assay: Antileishmanial activity against Leishmania donovani MHOM/IN/Dd8 amastigotes infected in mouse J774A1 cells assessed as luciferase activity after 48 hrs; format: functional, organism-based; details: for Activity: J774.A1; for IC50: MHOM/IN/Dd8, J774.A1, 48 h; summary of the method: as §1
MCF7 = assay: Antiproliferative activity against human MCF7 cells by MTT assay; format: functional, cell-based; summary of the method: as §2
[3] = Cytotoxicity against mouse J774A1 cells; format: cell-based, J774.A1
Summary of the method: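 Mouse macrophage line J-774-A-1; cytotoxicity read by MTT assay.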

[4] = (§3) Selectivity index, ratio of CC50 for mouse J774A1 cells to IC50 for Leishmania donovani MHOM/IN/Dd8 amastigotes; format: functional, J774.A1
J774.A1 = assay: as §3; format: functional

Compound	IC50 (Leishmania donovani [1]) [µg/mL]	IC50 (C-33-A) [µg/mL]	IC50 (DU-145) [µg/mL]	IC50 (Vero) [µg/mL]	IC50 (KB) [µg/mL]	Activity (Leishmania donovani [2])	IC50 (MCF7) [µg/mL]	CC50 [3] [µg/mL]	Ratio CC50/IC50 [4]	IC50 (Leishmania donovani [2]) [µg/mL]	Ratio CC50/IC50 (J774.A1)
COc1cc(OC)c(-c2nc(N3CCNCC3)nc3ccccc23)c(OC)c1	0.25 (≈ 0.657 µM)	> 50	> 50	> 50	> 50	Toxic	> 50	–	–	–	–
CN1CCN(c2nc(-c3cn(C)c4ccccc34)c3ccccc3n2)CC1	0.62 (≈ 1.73 µM)	> 50	> 50	> 50	> 50	Toxic	> 50	1.03 (≈ 2.88 µM)	–	–	–
N=C(N)c1ccc(OCCCCCOc2ccc(C(=N)N)cc2)cc1 [PENTAMIDINE]	–	–	–	–	–	–	–	–	2.07	–	–
COc1ccc(-c2nc(N3CCNCC3)nc3ccccc23)c(OC)c1	0.624 (≈ 1.78 µM)	> 50	> 50	> 50	> 50	–	> 50	3.98 (≈ 11.4 µM)	0.78	5.11 (≈ 14.6 µM)	–
c1ccc2c(-c3c[nH]c4ccccc34)nc(N3CCNCC3)nc2c1	0.56 (≈ 1.7 µM)	8.2 (≈ 24.9 µM)	12.5 (≈ 37.9 µM)	8.9 (≈ 27 µM)	4 (≈ 12.1 µM)	Toxic	14.1 (≈ 42.8 µM)	3.11 (≈ 9.44 µM)	–	–	–
COc1ccc(-c2nc(N3CCN(C)CC3)nc3ccccc23)c(OC)c1	3.79 (≈ 10.4 µM)	> 50	> 50	> 50	> 50	–	> 50	18 (≈ 49.4 µM)	4.21	4.28 (≈ 11.7 µM)	–
c1ccc2c(-c3c[nH]c4ccccc34)nc(N3CCOCC3)nc2c1	1.8 (≈ 5.45 µM)	> 50	> 50	> 50	> 50	–	> 50	50.1 (≈ 152 µM)	1.99	25.1 (≈ 76.1 µM)	–
COc1cc(OC)c(-c2nc(N3CCN(C)CC3)nc3ccccc23)c(OC)c1	6.2 (≈ 15.7 µM)	> 50	> 50	> 50	> 50	–	> 50	> 100	>8.03	12.4 (≈ 31.6 µM)	–
CN1CCN(c2nc(-c3c[nH]c4ccccc34)c3ccccc3n2)CC1	0.68 (≈ 1.98 µM)	11.5 (≈ 33.5 µM)	20.8 (≈ 60.6 µM)	22.3 (≈ 64.9 µM)	4.9 (≈ 14.3 µM)	–	6 (≈ 17.5 µM)	7.27 (≈ 21.2 µM)	1.74	4.17 (≈ 12.1 µM)	–
Cn1cc(-c2nc(N3CCNCC3)nc3ccccc23)c2ccccc21	0.28 (≈ 0.815 µM)	> 50	> 50	> 50	> 50	–	> 50	16 (≈ 46.6 µM)	1.28	12.5 (≈ 36.4 µM)	–
Fc1ccc(N2CCN(c3nc(-c4c[nH]c5ccccc45)c4ccccc4n3)CC2)cc1	1.72 (≈ 4.06 µM)	> 50	> 50	> 50	> 50	–	> 50	23.4 (≈ 55.3 µM)	1.9	12.3 (≈ 29.1 µM)	–
Sodium stilbogluconate	–	–	–	–	–	–	–	–	–	–	6.38
c1ccc2c(-c3c[nH]c4ccccc34)nc(N3CCCCC3)nc2c1	> 10	> 50	> 50	> 50	> 50	–	> 50	–	–	–	–
